Measured values published in ChEMBL document CHEMBL1130404, “Synthesis and evaluation of polycyclic pyrazolo[3,4-d]pyrimidines as PDE1 and PDE5 cGMP phosphodiesterase inhibitors” (J Med Chem, 1997).

Tests used:
[1] = molecular target: Phosphodiesterase 1 (Bos taurus, UniProt Q01061+P14100); assay: Inhibition of phosphodiesterases PDE1 from bovine aorta; type: protein assay
In short: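 Bovine aorta enzyme; 50 mM Tris-HCl pH 7.5, 2 mM MgCl2, 0.1 mg/mL BSA, 1 mM CaCl2, 0.1 μM calmodulin, 1 μM [3H]cGMP substrate; 30 min at 30 °C. IC50 read from % inhibition vs log molar concentration curve; duplicates, mean reported.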

[2] = system: Rattus norvegicus; assay: Antihypertensive activity in spontaneously hypertensive rats at 10 mg/kg administered orally; type: functional; conditions: route oral
In short: (§1)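 Spontaneously hypertensive rats dosed orally with aqueous solution or suspension in 0.4% methylcellulose vehicle. Value is peak change in mean arterial pressure relative to a vehicle-treated control group.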

[3] = molecular target: cGMP-specific 3',5'-cyclic phosphodiesterase (Bos taurus, UniProt Q28156); assay: Inhibition of phosphodiesterase 5 from bovine lung
In short: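 Purified bovine lung enzyme in 50 mM Tris-HCl (pH 7.5), 2 mM MgCl2, 0.1 mg/mL BSA with 1 μM [3H]cGMP as substrate, incubated 30 min at 30 °C. IC50 derived from percent inhibition plotted against log molar concentration; run in duplicate, mean of two reported.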

[4] = molecular target: 3',5'-cyclic-nucleotide phosphodiesterase (Bos taurus, UniProt A0A3Q1M1E8); assay: Inhibition of Phosphodiesterase 3 from bovine heart
Sequence of 3',5'-cyclic-nucleotide phosphodiesterase (A0A3Q1M1E8 1-1126): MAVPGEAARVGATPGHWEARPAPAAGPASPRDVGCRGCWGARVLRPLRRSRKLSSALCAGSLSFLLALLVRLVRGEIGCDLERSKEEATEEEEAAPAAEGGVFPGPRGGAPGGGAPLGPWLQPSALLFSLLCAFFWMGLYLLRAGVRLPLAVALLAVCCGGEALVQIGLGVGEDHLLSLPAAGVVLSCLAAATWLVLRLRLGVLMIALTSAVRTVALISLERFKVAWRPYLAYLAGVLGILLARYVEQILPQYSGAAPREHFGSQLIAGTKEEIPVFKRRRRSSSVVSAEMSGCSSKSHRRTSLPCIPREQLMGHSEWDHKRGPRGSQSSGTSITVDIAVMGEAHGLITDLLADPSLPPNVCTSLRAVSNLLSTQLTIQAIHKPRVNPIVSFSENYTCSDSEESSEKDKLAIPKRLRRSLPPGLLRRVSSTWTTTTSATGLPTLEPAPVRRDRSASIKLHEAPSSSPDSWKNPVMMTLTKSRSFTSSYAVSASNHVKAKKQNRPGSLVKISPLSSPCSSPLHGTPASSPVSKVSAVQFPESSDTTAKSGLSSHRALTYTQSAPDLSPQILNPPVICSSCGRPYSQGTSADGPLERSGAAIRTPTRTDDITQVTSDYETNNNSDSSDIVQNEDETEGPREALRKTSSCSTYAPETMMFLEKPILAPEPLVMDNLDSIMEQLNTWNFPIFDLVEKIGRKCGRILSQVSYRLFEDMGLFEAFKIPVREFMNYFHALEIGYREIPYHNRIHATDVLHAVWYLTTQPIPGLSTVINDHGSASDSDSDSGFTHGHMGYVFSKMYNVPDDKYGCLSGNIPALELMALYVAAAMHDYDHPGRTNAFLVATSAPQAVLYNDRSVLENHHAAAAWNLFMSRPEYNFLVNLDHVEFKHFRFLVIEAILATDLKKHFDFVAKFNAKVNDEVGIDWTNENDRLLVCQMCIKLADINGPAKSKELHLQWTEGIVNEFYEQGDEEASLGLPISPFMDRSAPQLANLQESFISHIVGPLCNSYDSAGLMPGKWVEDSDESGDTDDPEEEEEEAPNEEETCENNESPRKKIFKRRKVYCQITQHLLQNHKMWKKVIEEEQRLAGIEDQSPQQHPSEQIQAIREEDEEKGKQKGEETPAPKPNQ
In short: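 Enzymes purified from bovine heart (PDE3) or canine kidney (PDE4); 1 μM [3H]cAMP substrate, 50 mM Tris-HCl pH 7.5, 2 mM MgCl2, 0.1 mg/mL BSA, 30 min at 30 °C. IC50 taken from % inhibition vs log molar concentration; duplicates, mean reported.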

[5] = molecular target: Phosphodiesterase 4 (Canis familiaris); assay: Inhibition of phosphodiesterase PDE4 from canine kidney
[6] = molecular target: T1, cGMP-dependent 3',5'-cyclic phosphodiesterase (Bos taurus, UniProt P14099); assay: Inhibition of Phosphodiesterase 2 from bovine adrenal cortex
T1 sequence (P14099 whole entry): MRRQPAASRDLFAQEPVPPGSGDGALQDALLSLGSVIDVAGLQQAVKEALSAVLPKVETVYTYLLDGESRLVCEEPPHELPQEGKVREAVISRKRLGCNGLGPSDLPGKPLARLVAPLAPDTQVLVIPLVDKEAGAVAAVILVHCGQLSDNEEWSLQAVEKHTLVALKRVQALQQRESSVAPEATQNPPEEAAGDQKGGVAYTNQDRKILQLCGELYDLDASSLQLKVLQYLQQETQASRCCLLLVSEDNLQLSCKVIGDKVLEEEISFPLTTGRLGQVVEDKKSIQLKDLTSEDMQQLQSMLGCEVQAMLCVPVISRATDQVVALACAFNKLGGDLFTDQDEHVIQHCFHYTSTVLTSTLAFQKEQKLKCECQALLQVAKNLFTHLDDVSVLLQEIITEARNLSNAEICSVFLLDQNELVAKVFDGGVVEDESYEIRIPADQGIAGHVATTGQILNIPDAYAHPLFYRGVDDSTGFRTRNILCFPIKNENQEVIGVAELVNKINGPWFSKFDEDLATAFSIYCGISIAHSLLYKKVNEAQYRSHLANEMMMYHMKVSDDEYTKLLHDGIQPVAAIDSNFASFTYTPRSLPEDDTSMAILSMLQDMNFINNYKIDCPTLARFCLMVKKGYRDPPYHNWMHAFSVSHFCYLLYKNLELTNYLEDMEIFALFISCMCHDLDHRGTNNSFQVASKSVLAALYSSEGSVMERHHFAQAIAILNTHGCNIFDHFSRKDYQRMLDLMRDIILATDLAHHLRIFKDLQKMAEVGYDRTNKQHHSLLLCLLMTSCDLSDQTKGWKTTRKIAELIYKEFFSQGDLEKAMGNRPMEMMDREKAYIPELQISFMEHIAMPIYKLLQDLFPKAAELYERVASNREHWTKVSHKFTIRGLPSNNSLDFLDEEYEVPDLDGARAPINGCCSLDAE
In short: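 Recombinant bovine adrenal cortex enzyme; [3H]cAMP substrate in 50 mM Tris-HCl pH 7.5, 2 mM MgCl2, 0.1 mg/mL BSA, mixture also holding 5 μM cGMP; 30 min, 30 °C. IC50 from inhibition vs log molar concentration curve; duplicate determinations averaged.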

[7] = system: Rattus norvegicus; assay: Antihypertensive activity in spontaneously hypertensive rats at 25 mg/kg administered orally; type: functional; conditions: route oral; in short: as §1

Row | IC50 [1] [nM] | IC50 [3] [nM] | IC50 [4] [nM] | IC50 [5] [nM] | IC50 [6] [nM] | Compound | Delta mmHg [2] | Delta mmHg ([2]; 10 mg/kg) | Delta mmHg [7]
1 | 18000 | 2900 | > 100000 |  |  | Cc1n[nH]c2c1C(=O)N(C)C1=N[C@@H]3CCC[C@@H]3N12 | -7 |  | 
2 | 60 | 75 | 55000 | 230 | 11000 | CN1C(=O)c2c(nn(C)c2Cc2ccccc2)N2CC3(CCCC3)N=C12 | -33 |  | 
3 | 18 | 140 | 42000 |  |  | CN1C(=O)c2c(nn(C)c2Cc2ccccc2)N2CC(C)(C)N=C12 |  |  | 
4 | 540 | 2100 | 55000 |  |  | CN1C(=O)c2c(nn(Cc3ccccc3)c2-c2ccccc2)N2C1=N[C@@H]1CCC[C@@H]12 | 1 |  | 
5 | 55 | 100 | 80000 |  |  | CN1C(=O)c2c(nn(C)c2Cc2ccccc2)N2C1=N[C@@H]1CCC[C@@H]12 |  | -26 | 
6 | 20 | 100 | 90000 |  |  | CC(C)[C@@H]1CN2C(=N1)N(C)C(=O)c1c2nn(C)c1Cc1ccccc1 |  |  | 
7 | 2000 | 1000 | 50000 |  |  | Cc1nn(Cc2ccccc2)c2c1C(=O)N(C)C1=N[C@@H]3CCC[C@@H]3N12 | -3 |  | 
8 |  |  |  |  |  | Cc1nc2c(n1Cc1ccccc1)C(=O)N(C)C1=N[C@@H]3CCC[C@@H]3N12 | -28 |  | 
9 | 160 | 140 | 85000 |  |  | CN1C(=O)c2c(nn(C)c2Cc2ccccc2)N2C1=N[C@@H]1CCC[C@@H]12 (racemic) |  | -18 | 
10 | 850 | 400 | 29000 |  |  | CN1C(=O)c2c(Cc3ccccc3)nn(C)c2N2C1=N[C@@H]1CCC[C@@H]12 (racemic) |  |  | 
11 | 29000 | 3100 | 55000 |  |  | CN1C(=O)c2cnn(Cc3ccccc3)c2N2C1=N[C@@H]1CCC[C@@H]12 (racemic) |  |  | -14
12 | 1100 | 190 | > 100000 |  |  | CN1C(=O)c2c(Cc3ccccc3)n[nH]c2N2C1=N[C@@H]1CCC[C@@H]12 (racemic) |  |  | -16
